Results published in ChEMBL document CHEMBL1154599 (J Med Chem, 2009).

Key:
[1] = tested on: Mus musculus; assay: Ex vivo inhibition of MAO-B in C57Bl mouse brain at 0.5 mg/kg, po after 1 hr by radioenzymatic assay; type: functional; set-up: scale not given: the % may be the effect or the level left
Procedure, shortened: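 C57Bl mice (n = 6 per group) given 0.5 mg/kg orally and killed at 0.5, 1, 2, 4, 8 or 16 h. Brain homogenates in 0.1 M phosphate pH 7.40 assayed radioenzymatically for MAO-B with [14C]PEA. Mean ± SEM, ANOVA with Dunnett's test.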

[2] = tested on: SH-SY5Y; assay: Cytotoxicity against human SH-SY5Y cells after 24 hrs by MTS assay; type: functional, cell-based
Procedure, shortened: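 Human neuroblastoma SH-SY5Y cells kept in DMEM with 10% heat-inactivated FBS. Seeded at 6.25 × 10^4/cm2 and grown 72 h to subconfluence. Switched to serum-free neurobasal medium 30 min before compound, then 24 h at 37 °C with 1, 3, 10, 30 or 100 μM compound. Viability read by colorimetric MTS assay.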

[3] = target: Cytochrome P450 2C9 (Homo sapiens, UniProt P11712); assay: Inhibition of human recombinant CYP2C9; type: ADME
Procedure, shortened: (§1)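 Recombinant human CYP supersomes were incubated at 37 C in incubation/NADPH regenerating buffer with isoform-specific substrates that turn fluorescent on metabolism. The substrate was 3-cyano-7-ethoxycoumarin for CYP1A2 and 7-methoxy-4-trifluoromethylcoumarin for CYP2C9. Fluorescence was read at the appropriate excitation/emission wavelengths, with a literature inhibitor as positive control in each assay.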

[4] = Permeability across PAMPA membrane assessed as retention at 2.5 mM by HDM-PAMPA assay; type: ADME; conditions: 2500 µM
Procedure, shortened: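 Hexadecane artificial membrane (0.75 μL per well, applied as 5% v/v in hexane, hexane evaporated) on polycarbonate filters; donor and acceptor in 0.1 M phosphate buffer pH 6.8 with 5% DMSO (iso-pH); 5 h at room temperature, shaking at 75 rpm; quadruplicate. Donor and acceptor concentrations read by UV at λmax. Retention, CA(t)/CD(0) and Pe calculated by the stated equations, τLAG neglected; membrane integrity checked by electrical resistance.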

[5] = target: T1, Cytochrome P450 1A2 (Homo sapiens, UniProt P05177); assay: Inhibition of human recombinant CYP1A2; type: ADME; procedure, shortened: as §1
T1 sequence (P05177 whole entry): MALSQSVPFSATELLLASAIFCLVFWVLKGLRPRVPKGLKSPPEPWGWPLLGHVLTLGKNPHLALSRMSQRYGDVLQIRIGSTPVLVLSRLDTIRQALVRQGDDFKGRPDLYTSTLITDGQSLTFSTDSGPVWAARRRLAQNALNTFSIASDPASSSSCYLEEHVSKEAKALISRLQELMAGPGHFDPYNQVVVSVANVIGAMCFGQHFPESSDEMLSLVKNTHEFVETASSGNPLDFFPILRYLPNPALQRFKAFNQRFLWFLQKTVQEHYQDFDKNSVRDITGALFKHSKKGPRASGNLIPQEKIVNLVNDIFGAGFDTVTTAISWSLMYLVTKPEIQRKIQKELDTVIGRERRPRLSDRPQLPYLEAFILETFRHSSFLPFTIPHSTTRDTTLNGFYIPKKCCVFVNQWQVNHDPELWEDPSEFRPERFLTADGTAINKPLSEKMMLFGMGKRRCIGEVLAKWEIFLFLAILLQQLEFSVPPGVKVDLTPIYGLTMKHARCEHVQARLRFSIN

[6] = target: Amine oxidase [flavin-containing] B (Homo sapiens) (UniProt P27338); assay: Inhibition of MAO-B in human platelet rich plasma by radioenzymatic assay
Chain of Amine oxidase [flavin-containing] B (Homo sapiens) (P27338 whole entry, looked up): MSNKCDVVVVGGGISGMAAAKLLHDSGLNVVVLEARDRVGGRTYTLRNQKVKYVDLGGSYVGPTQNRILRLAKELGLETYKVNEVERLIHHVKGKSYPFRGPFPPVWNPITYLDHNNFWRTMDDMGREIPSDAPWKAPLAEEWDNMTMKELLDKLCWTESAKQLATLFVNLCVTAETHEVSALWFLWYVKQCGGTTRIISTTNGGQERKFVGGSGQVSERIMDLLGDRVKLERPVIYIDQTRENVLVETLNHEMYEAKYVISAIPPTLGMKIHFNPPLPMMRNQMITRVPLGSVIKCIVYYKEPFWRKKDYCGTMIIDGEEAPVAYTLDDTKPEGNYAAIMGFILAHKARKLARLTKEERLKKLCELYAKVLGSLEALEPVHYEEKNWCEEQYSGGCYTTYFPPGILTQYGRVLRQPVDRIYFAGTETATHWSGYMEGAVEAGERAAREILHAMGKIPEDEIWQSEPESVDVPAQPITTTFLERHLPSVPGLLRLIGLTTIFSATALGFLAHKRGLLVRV

Chain of Cytochrome P450 2C9 (P11712 whole entry, canonical isoform): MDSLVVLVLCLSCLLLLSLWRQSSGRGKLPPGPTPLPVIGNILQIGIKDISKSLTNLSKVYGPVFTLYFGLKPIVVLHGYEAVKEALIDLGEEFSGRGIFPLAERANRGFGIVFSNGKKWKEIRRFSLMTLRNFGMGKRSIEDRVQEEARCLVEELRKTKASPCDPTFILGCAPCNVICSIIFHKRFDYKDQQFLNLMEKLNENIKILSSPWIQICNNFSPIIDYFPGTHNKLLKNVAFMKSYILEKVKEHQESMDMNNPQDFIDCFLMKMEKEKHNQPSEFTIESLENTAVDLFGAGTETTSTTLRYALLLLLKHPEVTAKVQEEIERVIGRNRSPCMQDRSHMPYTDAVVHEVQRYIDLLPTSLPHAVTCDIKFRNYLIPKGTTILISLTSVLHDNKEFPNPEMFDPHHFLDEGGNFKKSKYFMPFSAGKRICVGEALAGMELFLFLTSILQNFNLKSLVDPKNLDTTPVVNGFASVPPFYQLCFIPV

IC50 [3]: > 5 µM | permeability [4]: 10% | IC50 [5]: > 5 µM | IC50 [6]: 0.003 µM
SMILES: CNCc1cc(=O)oc2cc(OCc3cccc(Cl)c3)ccc12.CS(=O)(=O)O
Activity [1]: 86% | IC50 [2]: 29.7 µM
